Experiments:
[1] = system: SF295 (human glioblastoma cells); settings: read-out: Cytotoxic activity IC50 (95% CI) SF295; 72 h exposure; ref [41]; cited from earlier work
[2] = system: HL-60 (human promyelocytic leukemia cells); settings: read-out: Cytotoxic activity IC50 (95% CI) HL-60; 72 h exposure; ref [41]; cited from earlier work
[3] = system: six cancer cell lines (HL-60, HCT-116, PC3, SF295, MDA-MB-435, OVCAR-8); experiment: MTT cytotoxicity assay, cancer cell lines overall; format: cell-based, human; settings: classified by IC50
[4] = system: A549 cells (human non-small cell lung adenocarcinoma); experiment: DNA survival assay, NQO1-dependency with or without dicoumarol; format: cell-based; settings: two hours exposure
PC3 cells = experiment: Annexin V/PI detection of phosphatidylserine externalization; format: cell-based, human; settings: 5 μM, 6 h; for phosphatidylserine externalization, pre-treated with NAC: 5 mM NAC pre-exposure (24 h); for phosphatidylserine externalization, co-treated with dicoumarol: dicoumarol 50 μM
Procedure, shortened: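 PC3 cells were grown in RPMI 1640 with 10% FBS, 2 mM L-glutamine and penicillin/streptomycin at 37 °C and 5% CO2. They were exposed to 5 μM test compound for 6 h, either after a 24 h pre-exposure to 5 mM N-acetylcysteine or with 50 μM dicoumarol co-treatment. Cells were stained with FITC-Annexin V plus PI and read by flow cytometry, with early apoptosis as FITC only and late as FITC+PI. 10,000 events were counted per experiment, debris excluded, n = 3.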

intracellular ROS = experiment: Generation of intracellular ROS; format: cell-based

In the case of `CC1(C)OC2=C(C(=O)C(=O)c3ccccc32)C(N=[N+]=[N-])[C@@H]1Br` (stereo partly drawn) [Compound 9], the IC50 [1] is listed as 1930 nM and the IC50 [2] is listed as 1430 nM.

In the case of `C#Cc1cccc(NC2CC(C)(C)OC3=C2C(=O)c2ccccc2C3=O)c1` (stereo not drawn) [Compound 4, 4-((3-ethynylphenyl)amino)-2,2-dimethyl-3,4-dihydro-2H-benzo[g]chromene-5,10-dione], the “activity classification against cancer cell lines” value (“activity classification” below) [3] is reported as “non-active”.

For `O=C1C(=O)c2ccccc2C2=C1CC(Cn1cc(C[Se]c3ccccc3)nn1)O2` (stereo not drawn) [Compound 26, 2-((4-((phenylselanyl)methyl)-1H-1,2,3-triazol-1-yl)methyl)-2,3-dihydronaphtho[1,2-b]furan-4,5-dione], the “activity classification” value [3] was “highly active (highly active (IC50 < 2 μM))”.

In the case of `CC1(C)OC2=C(C(=O)C(=O)c3ccccc32)C1n1cc(C[Se]c2ccccc2)nn1` (stereo not drawn) [Compound 22, 2,2-dimethyl-3-(4-((phenylselanyl)methyl)-1H-1,2,3-triazol-1-yl)-2,3-dihydronaphtho[1,2-b]furan-4,5-dione], the “NQO1 Specific” value [4] is reported as “NQO1-dependent”, the phosphatidylserine externalization (PC3 cells) is reported as “significant increase” and the “phosphatidylserine externalization, pre-treated with NAC” value (PC3 cells) is reported as “not observed”. The “phosphatidylserine externalization, co-treated with dicoumarol” value (PC3 cells) was “not observed”.

In the case of `CC1(C)OC2=C(C(=O)C(=O)c3ccccc32)C1Nc1cccc(-c2cn(C[Se]c3ccccc3)nn2)c1` (stereo not drawn) [Compound 21, 2,2-dimethyl-3-((3-(1-((phenylselanyl)methyl)-1H-1,2,3-triazol-4-yl)phenyl)amino)-2,3-dihydronaphtho[1,2-b]furan-4,5-dione], the “activity classification” value [3] is reported as “highly active (highly active (IC50 < 2 μM))”, the “NQO1 Specific” value [4] is reported as “NQO1-dependent” and the phosphatidylserine externalization (PC3 cells) is reported as “significant increase”. For the same molecule, the “phosphatidylserine externalization, pre-treated with NAC” value (PC3 cells) was “not observed”, the “phosphatidylserine externalization, co-treated with dicoumarol” value (PC3 cells) was “not observed” and the “generation of intracellular ROS, pre-exposed with NAC” value (intracellular ROS; cultures pre-exposed with NAC) was “not able to generate ROS”. The “generation of intracellular ROS” value (intracellular ROS; short exposure (1 h)) was “led to the generation of intracellular ROS”.

From paper PMC5003678 (European journal of medicinal chemistry, 2016)
